Results: ChEMBL document CHEMBL1914356, “Maslinic acid derivatives induce significant apoptosis in b16f10 murine melanoma cells” (2011)
Calls of active or inactive are those of the source. No cut-off for these calls is given here.

Assays:
[1] = tested on: B16-F10; assay: Induction of apoptosis in mouse B16F10 cells assessed as total apoptosis at 1 uM after 24 hrs using annexin V-FITC/propidium iodide staining by flow cytometry; assay type: functional
Procedure, shortened: (§1)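 B16-F10 cells grown in DMEM with 4 mM L-glutamine, 1.5 g/L bicarbonate, 1 mM pyruvate, 4.5 g/L glucose, 10% FBS. Seeded at 300,000 cells/well in 6-well dishes, treated 24 h later with compound in DMSO. Vehicle and medium-only controls. Detached with EDTA-trypsin, PBS-washed, stained with annexin V-FITC and PI 15 min at room temperature in dark. Total apoptosis = early + late. Mean ± SD, two independent experiments.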

[2] = tested on: B16-F10; assay: Induction of apoptosis in mouse B16F10 cells assessed as total apoptosis at 1 to 10 uM after 48 hrs using annexin V-FITC/propidium iodide staining by flow cytometry; assay type: functional, cell-based; procedure, shortened: as §1
[3] = tested on: B16-F10; assay: Induction of apoptosis in mouse B16F10 cells assessed as total apoptosis at 20 uM after 24 hrs using annexin V-FITC/propidium iodide staining by flow cytometry; assay type: functional
Procedure, shortened: (§2)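 B16-F10 cells in DMEM/10% FBS were plated at 300,000 cells/well, then treated 24 h later, in duplicate, in DMSO at […] for 24 or 48 h. Vehicle and medium controls were included. Annexin V-FITC/PI staining ran 15 min at room temperature in the dark. Total apoptosis (early + late) was read by flow cytometry as mean ± SD from two independent experiments.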

[4] = tested on: B16-F10; assay: Induction of apoptosis in mouse B16F10 cells assessed as necrotic cells at 30 uM after 24 hrs using annexin V-FITC/propidium iodide staining by flow cytometry; assay type: functional
Procedure, shortened: (§3)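 B16-F10 cells grown in DMEM with 4 mM L-glutamine, 1 mM pyruvate, 4.5 g/L glucose and 10% FBS. 300,000 cells/well were plated, then treated in DMSO after 24 h. Vehicle and medium-alone controls were included. Cells were detached with EDTA-trypsin, PBS-washed and set at 1 × 10^6 cells/mL in binding buffer. Annexin V-FITC/PI staining ran 15 min at room temperature in the dark, followed by flow cytometry within 1 h.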

[5] = tested on: B16-F10; assay: Induction of apoptosis in mouse B16F10 cells assessed as early/late apoptotic cells at 30 uM after 24 hrs using annexin V-FITC/propidium iodide staining by flow cytometry; assay type: functional; procedure, shortened: as §3
[6] = tested on: B16-F10; assay: Induction of apoptosis in mouse B16F10 cells assessed as total apoptosis at 20 uM after 48 hrs using annexin V-FITC/propidium iodide staining by flow cytometry; assay type: functional, cell-based; procedure, shortened: as §2
[7] = tested on: B16-F10; assay: Induction of apoptosis in mouse B16F10 cells assessed as total apoptosis at 1 to 10 uM after 24 hrs using annexin V-FITC/propidium iodide staining by flow cytometry; assay type: functional, cell-based; procedure, shortened: as §1

Row | Compound | Activity [1] | Activity [2] | Activity [3] | Activity [4] | Activity [5] | Activity [6] | Activity [7]
1 | CC(=O)O[C@@H]1C[C@]2(C)[C@H]3CC=C4[C@@H]5CC(C)(C)CC[C@]5(C#N)CC[C@@]4(C)[C@]3(C)CC[C@H]2C(C)(C)[C@H]1OC(C)=O | 68.62% | inactive | 70% | <10% | 80% | Active | Active
2 | CC1(C)CC[C@]2(C#N)CC[C@]3(C)C(=CC[C@@H]4[C@@]5(C)C[C@@H](O)[C@H](O)C(C)(C)[C@@H]5CC[C@]43C)[C@@H]2C1 | 78.75% | inactive | 70% | <10% | 80% | Active | Active
3 | CC1(C)CC[C@]2(C(=O)OCc3ccccc3)CC[C@]3(C)C(=CC[C@@H]4[C@@]5(C)C[C@@H](O)[C@H](O)C(C)(C)[C@@H]5CC[C@]43C)[C@@H]2C1 [BENZYL MASLINATE] | 87.5% | inactive | > 70% | <10% | 80% | Active | Active
